This is a sample that favours compounds with a hit; in the whole collection about 2.1% have one here.
B2AR ag = agonists of human beta-2 adrenergic receptor inducing internalization | Am2.2-beta2AR cells, FAP receptor internalization, flow cytometry | response, % (concentration not given with the values) | 0.43% of 340,000 active | AID 504454;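 active means response above a set limit, near 3 SD of response in nonfluorescent compounds, cut at about 42% in these data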
Target sequence (P07550 whole entry, looked up): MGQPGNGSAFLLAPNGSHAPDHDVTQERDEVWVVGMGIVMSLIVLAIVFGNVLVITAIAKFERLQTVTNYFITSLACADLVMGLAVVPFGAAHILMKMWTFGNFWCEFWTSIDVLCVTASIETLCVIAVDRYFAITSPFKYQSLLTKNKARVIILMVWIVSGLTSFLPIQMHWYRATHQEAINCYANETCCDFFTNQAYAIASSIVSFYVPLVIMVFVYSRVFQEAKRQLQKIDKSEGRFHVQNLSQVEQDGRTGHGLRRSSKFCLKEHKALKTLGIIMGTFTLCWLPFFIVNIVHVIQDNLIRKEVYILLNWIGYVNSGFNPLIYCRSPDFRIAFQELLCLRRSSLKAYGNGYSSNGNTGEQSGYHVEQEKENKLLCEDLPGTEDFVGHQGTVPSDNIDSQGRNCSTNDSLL
PfG6PD inh = PfG6PD (Plasmodium falciparum) enzyme inhibition. PfGluPho enzyme, NADPH resazurin-diaphorase fluorescence. inhibition, % at 20 µM. 0.78% of 350,000 active. AID 504690;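 active means inhibition reaching at least a set limit at 20 µM in the primary screen, cut at about 59% in these data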;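 further: 0% = DMSO wells with substrate and 100% = DMSO wells lacking glucose-6-phosphate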
UCH37 inh = inhibitors of human deubiquitinating enzyme UCH37. Q9Y5K5. purified proteasome/UCH37, Ub-AMC cleavage fluorescence. inhibition, % (test concentration not listed). 0.33% of 330,000 active;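 active means mean inhibition over replicate wells above about 20%, limit read from the data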;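 further: 0% = compound-free wells with enzyme and 100% = wells lacking proteasome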
Target sequence (Q9Y5K5 whole entry, looked up): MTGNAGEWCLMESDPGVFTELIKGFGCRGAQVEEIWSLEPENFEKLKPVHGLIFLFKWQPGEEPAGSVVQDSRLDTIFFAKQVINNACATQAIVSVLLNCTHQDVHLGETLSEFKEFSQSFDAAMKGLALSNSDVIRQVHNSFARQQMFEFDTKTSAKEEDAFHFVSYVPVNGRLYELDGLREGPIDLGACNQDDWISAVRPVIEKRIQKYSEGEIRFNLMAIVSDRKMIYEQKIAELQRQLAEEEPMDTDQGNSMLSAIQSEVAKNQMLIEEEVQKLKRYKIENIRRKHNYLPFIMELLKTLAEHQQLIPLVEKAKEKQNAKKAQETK
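Reagent: Ub-AMC substrate; assay system: Proteasome-associated human UCH37 deubiquitinase; controls: no-proteasome and no-compound wells; read-out: % inhibition of Ub-AMC cleavage fluorescence; timing: 30 min preincubation with enzyme, 25 min cleavage at room temperature; signal: AMC fluorescence from Ub-AMC cleavage, excitation 355 nm, emission 460 nm; buffer or medium: Tris-HCl pH 7.4 plus ovalbumin, ATP-MgCl2, DTT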
HKDC1 inhibitor = HKDC1 (human) hexokinase inhibition; Q2TB90; recombinant HKDC1, G6PDH/diaphorase resazurin coupled fluorescence; inhibition, % at 20 µM; 0.16% of 340,000 active; AID 493160;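 active means inhibition above about 35% when tested at 20 µM, limit read from the data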;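 further: plate controls were DMSO wells with enzyme for no effect and DMSO wells lacking enzyme for full effect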
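Material: recombinant HKDC1 hexokinase; Amount: HKDC1 at 5 µg/mL; Medium: Tris pH 8.0 buffer with MgCl2, Tween-20, BSA, BME; Schedule: 90 min reaction incubation at room temperature, dark; Technique: coupled resazurin fluorescence, excitation 525 nm, emission 613 nm.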
Cardio protect = myocardial damage modulation in H9c2 cells. 0.63% of 360,000 active. protection from H2O2 cell death, % at 20 µM. H9c2 cardiomyocytes, H2O2 injury protection, ATPLite, 2 h;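 active means compounds giving at least 50% protection of heart cells from peroxide-induced death in the single-dose screen, raw or plate-pattern-corrected value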;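 further: 0% = DMSO wells with peroxide and 100% = DMSO wells without peroxide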
aDG glyco act = alpha-DG glycosylation activation | Pro5-aDG cells, alpha-DG glycosylation AlphaScreen (IIH6); 0% Pro5, 100% B10-LARGE cell signal | activation, % at 10 µM | 0.22% of 360,000 active;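 active means activation of at least 8% versus controls, or a plate z-score of at least 8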;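 further: Pro5 are CHO cells carrying HIG-tagged alpha-DG that lacks glycosylation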
PfGluPho conf = PfG6PD inhibition, single-dose confirmed; recombinant PfGluPho, NADPH-diaphorase-resazurin fluorescence; 34% of 2,400 active; inhibition, % at 20 µM; shares compounds with PfG6PD inh;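 active means inhibition of at least 50% at 20 µM in any single replicate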;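 further: 0% = DMSO with substrate and 100% = DMSO lacking glucose-6-phosphate substrate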
Diaphorase 10uM = inhibits diaphorase or oxidizes, flagging false PfG6PD hits; shares compounds with PfG6PD inh; diaphorase-coupled resazurin reduction, fluorescence, NADPH 10 uM; inhibition, % at 20 µM; 39% of 820 active; AID 504862;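 active means average inhibition reaching 50% or more with the compound at 20 µM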;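 further: resorufin red fluorescence formed as diaphorase reduces resazurin using NADPH; 0% = DMSO with enzyme and 100% = DMSO without enzyme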
Diaph ctr 30uM = diaphorase inhibition or oxidation at 30 uM NADPH. shares compounds with PfG6PD inh. inhibition, % at 20 µM. 29% of 820 active. Diaphorase/resazurin coupled assay, resorufin fluorescence;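 active means inhibition averaging 50% or more, tested at 20 µM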;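 further: 0% = DMSO with enzyme and 100% = DMSO wells lacking diaphorase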
The depositor's hits bear a star; i = inactive; . = no result given.

SMILES	B2AR ag	PfG6PD inh	UCH37 inh	HKDC1 inhibitor	Cardio protect	aDG glyco act	PfGluPho conf	others
COc1ccc2c(c1)C=C(CN1CCC(CO)(CCc3ccccc3)CC1)CO2	15	10	-2	2	-1	0	.
CC(=NNC(=O)c1nnn(-c2nonc2N)c1COc1ccccc1)c1ccc(O)cc1	.	.	0	.	.	.	.
COc1ccc(NC(=O)CSc2ccc(-c3cccnc3)nn2)cc1	3	22	0	8	10	0	.
CC(=NNC(=O)c1ccccc1C)c1cccc([N+](=O)[O-])c1	.	.	2	.	.	.	.
O=C(CBr)c1ccc([N+](=O)[O-])c(CS(=O)(=O)c2ccc(Cl)cc2)c1	11	80*	.	2	32	0	74*	Diaphorase 10uM=30;Diaph ctr 30uM=16
Cc1nccn1CC(=O)NN=Cc1cc(Br)cs1	.	.	3	.	.	.	.
CCCOc1ccc2oc(=O)c3c(c2c1)CCCN3C(=O)CN1CCc2ccccc2C1	-7	60*	-5	3	-4	0	27
CCOC(=O)C1=C(c2ccccc2)N=c2sc(=Cc3ccco3)c(=O)n2C1c1cccs1 (stereo not drawn)	.	.	6	.	.	.	.
CC(C)Cc1c2c([nH]c(=S)c1C#N)CCCC2	-2	70*	4	5	2	0	37
CCc1c(C)nc2c(Br)cccc2c1SCCC#N	-1	59*	4	-1	-3	0	-5
NC(=O)COC(=O)c1c2c(nc3ccccc13)CCC2	0	3	-12	-6	-1	0	.
Cn1c(=O)[nH]c(=O)c2c1nc(SCCN1CCCCC1)n2CCCc1ccccc1	-6	77*	0	0	13	0	63*	Diaphorase 10uM=6;Diaph ctr 30uM=-5
CCn1c(SCC(=O)NN=Cc2ccccc2OCC(=O)O)nnc1-c1ccc(OC)cc1	.	.	3	.	.	.	.
COc1ccccc1CNc1ccc(N2CCCCC2)cc1	-13	66*	-1	-9	-12	0	33
NC(=S)N/N=C/c1ccc(-n2nncc2-c2ccc(Cl)cc2)cc1	-9	73*	.	8	-5	0	22
Cc1ccc(C(=O)/C=C/c2c[nH]c3ccccc23)cc1	9	34	-6	-6	-16	0	.
C/C(=N\Nc1cccc([N+](=O)[O-])c1)c1cc(F)ccc1O	-2	84*	.	-4	-18	0	16
O=C(CSCc1ccc(Cl)cc1)N/N=C/c1ccco1	0	60*	.	-3	12	0	25
COc1ccccc1CN(Cc1nc2ccccc2c(=O)[nH]1)S(=O)(=O)c1ccc2ccccc2c1	-2	59*	4	-3	58*	0	4
O=C(COc1cccc2ccccc12)NN=C/C=C/c1ccccc1	.	.	0	.	.	.	.
CN(C(=S)Nc1ccc(SC(F)F)cc1)c1ccc(O)cc1	3	70*	2	4	-7	0	-17
Cn1ncc(Br)c1C(=O)N/N=C/c1cccc(OC2CSC2)c1	-26	115*	.	14	-2	0	91*	Diaphorase 10uM=91*;Diaph ctr 30uM=81*
COc1ccc(C=NNC(=O)c2cccnc2)cc1COc1ccc([N+](=O)[O-])cc1	.	.	2	.	.	.	.
CN(C)C=Nc1ccc2nc3c(cc2c1)[nH]c1ccccc13	15	80*	i	19	-14	0	54*	Diaphorase 10uM=37;Diaph ctr 30uM=45
CC(NC(=O)/C(C#N)=C/c1ccc([N+](=O)[O-])o1)c1ccccc1 (stereo not drawn)	18	92*	.	11	-14	0	69*	Diaphorase 10uM=64*;Diaph ctr 30uM=66*
SMILES	B2AR ag	PfG6PD inh	UCH37 inh	HKDC1 inhibitor	Cardio protect	aDG glyco act	PfGluPho conf	others
Cc1cc(C)cc(C(=O)N2CCCCC2)c1	-5	0	1	-7	-3	0	.
Cc1nc2cc(NS(=O)(=O)c3cccc4cccnc34)ccc2s1	-7	61*	0	-1	-8	0	37
COc1ccc(CN(C)S(=O)(=O)c2nnc(NC(=O)c3cccc(OC)c3)s2)cc1	6	96*	-5	11	-13	0	62*	Diaphorase 10uM=56*;Diaph ctr 30uM=60*
CCOc1ccccc1-n1c(=S)sc2c(=O)n(-c3ccccc3)c(=S)[nH]c21	3	73*	10	-1	-7	0	-5
CCc1ccc(OCC(=O)NN=Cc2ccc(OS(=O)(=O)c3ccc(C)cc3)c(OC)c2)cc1	.	.	2	.	.	.	.
Cc1cc(O)c(C=NNc2cccc(Cl)c2)c(=O)o1	.	.	8	.	.	.	.
CC(=O)NN=C(C)CC(=O)NC(C)(C)C	.	.	0	.	.	.	.
O=C(NCCC1=CCCCC1)C1CCN(S(=O)(=O)c2ccccc2)CC1	0	-9	0	-3	6	0	.
CCC(C)(C)c1nnc(NC(=O)C2CCN(C(=O)c3ccco3)CC2)s1	-11	79*	1	-26	4	0	61*	Diaphorase 10uM=-37;Diaph ctr 30uM=-15
CCOc1ccc(OCC)c(NC(=O)CSc2nc3cccnc3n2C)c1	-6	-3	1	-4	-6	1	.
O=C(O)/C=C/c1cn(-c2ccccc2)nc1-c1ccc2c(c1)OCCO2	-4	-3	6	-3	2	1	.
c1ccc(SSc2ccccn2)nc1	11	68*	10	-2	8	0	58*	Diaphorase 10uM=-24;Diaph ctr 30uM=-27
CCc1ccc(C=NNC(=O)c2cc(C3CC3)nc3ccccc23)s1	.	.	-3	.	.	.	.
CN(C(=S)Nc1ccccc1)c1ccccc1	2	4	0	10	-5	0	.
CCN(CC)c1nc(N)nc(NS(=O)(=O)c2ccc(Cl)cc2)n1	3	67*	0	5	2	0	57*	Diaphorase 10uM=54*;Diaph ctr 30uM=42
C(=N\Nc1nc2ccccc2[nH]1)/c1ccccn1	-1	64*	.	-9	-28	1	54*	Diaphorase 10uM=-27;Diaph ctr 30uM=2
CCn1c2ccccc2c2cc(C=NNC(=O)c3cc(O)cc(O)c3)ccc21	.	.	-194	.	.	.	.
CCOc1ccc(-n2c(N)c(C(=O)NCc3ccco3)sc2=S)cc1	-7	85*	4	-2	-5	0	31
Cc1oc(C)c2c(=O)ccc3c(c12)OC(N)=C(C#N)C3c1ccccc1 (stereo not drawn)	-115	11	-2	9	24	0	.
Cc1ccc(-c2c(C(=O)N/N=C/c3ccc(C)o3)nnn2-c2nonc2N)cc1	3	79*	.	1	9	0	60*	Diaphorase 10uM=63*;Diaph ctr 30uM=47
O=C(C[n+]1cccc(C=NO)c1)N1CCCc2ccccc21	.	.	1	.	.	.	.
CC(=NN1C(=O)c2ccccc2NC1c1ccccc1)c1ccccc1O (stereo not drawn)	.	.	4	.	.	.	.
CC(=NNc1ccc([N+](=O)[O-])cc1[N+](=O)[O-])C(C)C(C)C (stereo not drawn)	.	.	4	.	.	.	.

Screens from PubChem BioAssay.
